CXCR6 block = inhibitors of human CXCR6 receptor. actives 0.36% (n = 360,000). CHO-K1 PathHunter CXCR6 beta-arrestin, luminescence. inhibition, % at 20 µM. O00574. AID 602244; in the data active = inhibition above about 34%, passing the limit was not always enough;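 also: antagonist mode with CXCL16 agonist at 10 nM final; 0% = 10 nM CXCL16 with DMSO and 100% = unstimulated wells without agonist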
APJ antag = blocks the human apelin receptor APJ. CHO-K1 APJ beta-arrestin complementation, luminescence. inhibition, % at 20 µM. actives 0.32% (n = 330,000). P35414;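 active = inhibition above about 40% at 20 µM, limit read from the data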;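 also: cells challenged with 10 nM apelin-13 agonist together with compound; plate controls were apelin-13 plus DMSO wells for no effect and DMSO wells lacking apelin-13 for full effect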
Target sequence (P35414 whole entry, looked up): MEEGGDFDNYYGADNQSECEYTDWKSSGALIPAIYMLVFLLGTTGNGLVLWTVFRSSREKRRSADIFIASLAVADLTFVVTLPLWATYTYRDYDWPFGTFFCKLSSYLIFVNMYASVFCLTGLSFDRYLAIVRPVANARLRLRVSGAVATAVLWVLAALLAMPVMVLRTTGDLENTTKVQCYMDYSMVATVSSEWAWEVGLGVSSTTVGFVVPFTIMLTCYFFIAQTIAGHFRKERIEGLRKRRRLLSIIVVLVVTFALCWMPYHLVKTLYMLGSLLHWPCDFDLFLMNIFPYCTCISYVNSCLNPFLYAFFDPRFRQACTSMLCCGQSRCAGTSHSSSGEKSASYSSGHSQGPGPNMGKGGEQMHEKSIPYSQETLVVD
APJ agonist = APJ receptor agonism. CHO-K1 APJ PathHunter beta-arrestin, luminescence; 0% DMSO wells, 100% apelin. activation, % at 20 µM. actives 0.11% (n = 330,000). AID 2520. P35414;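 active = activation more than six SD over the plate average, tested at 20 µM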;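 also: 0% = DMSO alone and 100% = apelin-13 at 10 nM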
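Material: engineered CHO-K1 APJ arrestin reporter cells; amount: 1000 CHO-K1 reporter cells seeded per well; incubation: compound stimulation 90 min at 25 °C, detection 60 min; signal: luminescent beta-gal fragment complementation, chemiluminescent substrate; read-out basis: APJ agonist activity; controls: DMSO-only wells as negative, 10 nM Apelin-13 as positive control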
CCR6 antagonist = blocks CCL20-driven beta-arrestin recruitment at human CCR6; inhibition, % at 20 µM; actives 0.49% (n = 340,000); AID 493098; CHO-K1 CCR6 PathHunter beta-arrestin, luminescence, CCL20-stimulated; P51684;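 active = compounds whose inhibition of the agonist-driven luminescence signal at 20 µM reaches about 50%, limit read from the data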;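 also: cells stimulated with CCL20 at 14 nM final; plate controls were DMSO with CCL20 for no effect and DMSO without agonist for full effect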
EBI2 antag = EBI2 (human) antagonism; P32249; EBI2 beta-arrestin recruitment, luminescence, 7a,25-OHC stimulated; inhibition, % at 5 µM; actives 0.81% (n = 360,000); in the data active = inhibition above about 38%;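 also: enzyme fragment complementation signal reports receptor beta-arrestin coupling in cells; 0% = agonist plus DMSO wells and 100% = wells without agonist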
Target sequence (P32249 whole entry, looked up, the tested form may be a part): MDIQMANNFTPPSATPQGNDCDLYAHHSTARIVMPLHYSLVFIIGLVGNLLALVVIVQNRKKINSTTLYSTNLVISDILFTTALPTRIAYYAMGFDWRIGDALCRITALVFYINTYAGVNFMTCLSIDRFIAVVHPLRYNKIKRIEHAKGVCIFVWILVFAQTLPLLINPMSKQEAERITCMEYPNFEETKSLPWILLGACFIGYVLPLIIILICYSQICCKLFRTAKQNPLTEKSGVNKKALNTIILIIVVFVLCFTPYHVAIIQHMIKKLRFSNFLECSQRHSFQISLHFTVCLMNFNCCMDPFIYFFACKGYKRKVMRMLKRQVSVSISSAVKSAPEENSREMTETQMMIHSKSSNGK
hiPSC survival = increases survival of single human iPS cells | hiPSC single-cell survival, ATPlite luminescence; 100% = ROCK inhibitor wells, 0% = DMSO | survival enhancement, % at 20 µM | actives 0.044% (n = 360,000) | AID 602274; in the data active = survival enhancement above about 18%;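 also: cells exposed to compounds for 16 hours before the ATP read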
Active calls of the source: *; x = no result given. Compounds with a hit are over-represented: about 1.5% of the library has one in this group of screens.

SMILES | CXCR6 block | APJ antag | APJ agonist | CCR6 antagonist | EBI2 antag | hiPSC survival
Cc1ccc(N(CC(=O)NC(C)(C)C)C(=O)CCC(=O)Nc2nccs2)c(C)c1 | 2.6 | 2.6 | -3.3 | 23.6 | -3.4 | -0.6
Oc1ccc(/C=N/Nc2ccnc3cc(Cl)ccc23)c(O)c1 | -3.3 | -12.6 | 2.1 | 10.7 | 45.5* | 0.9
COc1cc(SC)ccc1C(=O)OCC(=O)N1CC(=O)Nc2ccccc21 | 10.6 | 8.0 | -0.2 | 4.7 | -16.0 | 1.5
COc1cc(/C=C2/CCC/C(=C\c3cc(O)c(OC)c(Cl)c3)C2=O)cc(Cl)c1O | 26.1 | 37.8 | -8.3 | 73.8* | 23.8 | -1.3
CC(C)N(C(C)C)S(=O)(=O)c1ccc(NC(=O)c2cnccn2)cc1 | -0.4 | 1.7 | 3.0 | 3.7 | -4.8 | -0.9
C/C(=N\Nc1ccc(C(=O)c2c(C)cc3ccccn23)cc1[N+](=O)[O-])c1ccc(O)cc1 | 46.7* | 16.7 | -5.0 | 41.5 | 39.9 | -0.1
C=C1C(=O)O[C@@H]2[C@H]1CC[C@H](C)[C@]1(O)CCC(=O)[C@@]21C | -6.3 | 8.5 | -3.9 | 4.8 | -2.3 | -0.2
CN(C)C(=O)OCc1c(-c2ccccc2)ncc2ccccc12 | x | 14.6 | -2.6 | 20.9 | x | x
Cc1ccc2c(c1)N(C(=O)CCC(=O)NCCN1CCOCC1)CCO2 | -6.9 | 6.1 | -1.7 | -0.1 | -12.2 | 1.4
CCOC(=O)c1ccc(N/N=C/c2cc(Br)cc([N+](=O)[O-])c2O)cc1 | 52.5* | 18.8 | -5.9 | 60.0* | 20.5 | -0.8
CC(C)C(=O)N[C@@H]1c2ccccc2CC[C@@H]1O | -5.8 | x | x | 5.6 | -7.2 | 1.2
O=C(NN=C1c2ccccc2-c2ccccc21)c1cccc(Br)c1 | 46.5* | 39.9 | -3.8 | 46.9 | 12.8 | 0.6
COc1cc(Br)c(CC(=O)NC2CC2)cc1OC | 3.0 | -12.4 | -0.3 | 1.9 | 2.8 | 0.3
CC1=NN(C(N)=S)C(=O)C1N=Nc1c(Cl)cc([N+](=O)[O-])cc1Cl (stereo not drawn) | 39.7* | 28.6 | -3.1 | 57.5* | 8.6 | 2.8
O=C(NCC(=O)N1CCN(Cc2c(F)cccc2Cl)CC1)c1cccc(Cl)c1 | -7.7 | -38.1 | -4.3 | 8.0 | 6.9 | 0.7
COc1cccc(CNC(=O)Cn2c(=O)n(CCC(=O)N3CCCCC3)c(=O)c3sccc32)c1 | -4.9 | -2.5 | 0.1 | 9.1 | -13.3 | 9.0
Cc1ccc(S(=O)(=O)N2CCOCC2)cc1NC(=O)COC(=O)/C=C/c1ccco1 | 6.9 | -4.3 | -1.9 | 5.4 | -9.4 | -0.5
COc1ccc(OC)c(NC(=O)C(CC(C)C)NC(=O)C2CCCCC2)c1 (stereo not drawn) | 8.1 | 7.6 | -1.4 | -4.2 | 1.2 | 24.5*
COc1ccc(C(=O)C(C)OC(=O)c2cccc(S(=O)(=O)Nc3cc(Cl)c(OC)cc3OC)c2)cc1 (stereo not drawn) | -4.2 | -13.3 | -0.9 | 16.7 | 37.1* | 4.8
CC(C)(C)OC(=O)N[C@@H](Cc1ccccc1)c1nnc(S(=O)(=O)Cc2cccc(F)c2)o1 | x | 29.4 | -0.2 | 69.0* | x | x
C/C=C(\C)C(=O)OC1[C@H](OC(C)=O)C2(CO)C(CC1(C)C)C1=CCC3C4(C)CCC(O[C@@H]5O[C@H](C(=O)O)[C@@H](O[C@@H]6O[C@H](CO)[C@@H](O)[C@H](O)[C@H]6O)[C@H](O)[C@H]5O[C@H]5O[C@H](CO)[C@@H](O)[C@H](O)[C@H]5O)[C@](C)(CO)C4CCC3(C)[C@]1(C)C[C@H]2O (stereo partly drawn) | 81.7* | x | x | 94.7* | -14.2 | -2.6
CC(C)NC(=O)c1ccc2c(c1)S(=O)(=O)c1ccccc1C2=O | -13.7 | -35.2 | 3.6 | -4.3 | -14.0 | 19.8*
CCn1nc(NC(=O)C(C)C)c2cc3ccc(C)cc3nc21 | -7.4 | -8.0 | -0.5 | 3.4 | 0.6 | 2.2
CC(C)C[C@H]1C(=O)N2CCC[C@H]2[C@]2(O)O[C@](NC(=O)[C@@H]3C=C4c5cccc6[nH]c(Br)c(c56)CC4N(C)C3)(C(C)C)C(=O)N12 (stereo partly drawn) | 3.5 | 0.3 | 4.9 | 10.7 | 89.3* | -1.5
N#C/C(=C\c1ccc(-c2ccc(F)cc2)o1)C(=O)Nc1nc(-c2cccs2)cs1 | 26.2 | 30.5 | -7.0 | 54.6* | 19.2 | -2.7
SMILES | CXCR6 block | APJ antag | APJ agonist | CCR6 antagonist | EBI2 antag | hiPSC survival
NC(=O)c1ccc(Nc2nc(C(N)c3ccccc3Cl)cs2)cc1 (stereo not drawn) | 1.7 | x | x | x | 0.7 | 27.8*
O=C(Nc1nnc([C@@H]2C[C@H](O)[C@@H](CO)O2)s1)NC(c1ccccc1)c1ccccc1 | 3.1 | x | x | x | 5.2 | 0.7
COc1ccc(NC(=O)C[C@H]2C(=O)N(c3ccc(Br)cc3)C[C@@H]2c2ccc(OC)cc2)cc1 | 8.8 | x | x | x | 27.1 | -1.0
CCCCn1c(SCC(=O)NCc2ccco2)nc2ccccc2c1=O | 3.6 | 15.7 | 0.1 | 9.0 | 12.1 | -1.8
C[C@@]12C(=O)N(c3cccc(F)c3)C(=O)N1[C@@H]1c3ccccc3OC[C@@H]1[C@H]2c1ccccc1 | -10.2 | 1.2 | -0.3 | 12.9 | 19.8 | 2.8
O=C(NCCc1ccc(Cl)cc1Cl)c1cncc(Br)c1 | 1.9 | 7.4 | -2.9 | 9.6 | 37.1 | -0.1
CC1=NC(Nc2nc(C)c3ccccc3n2)=NC(C)(C)C1 | 37.4 | x | x | 58.1* | 26.1 | -1.8
CCc1ccc(C2C(C#N)=C(N)C(C#N)(C#N)C3=CCC(C(C)(C)C)CC32)cc1 (stereo not drawn) | 42.1* | 24.3 | -1.3 | 67.6* | 28.7 | 3.6
O=C1C2CC=CCC2C(=O)N1c1nccs1 (stereo not drawn) | 0.6 | x | x | 13.3 | 2.3 | 5.7
C=CC(=O)N1C/C(=C/c2ccc(F)cc2)C(=O)/C(=C\c2ccc(F)cc2)C1 | 72.3* | x | x | 83.9* | 52.9* | 12.5
C=C(C)CNC(=S)N/N=C(\C)c1ccc(Cl)s1 | 18.0 | 19.4 | -6.3 | 19.1 | 17.6 | 0.9
Nc1ncnc2c1ncn2[C@@H]1O[C@H](C(=O)N[C@H]2c3ccccc3C[C@H]2O)[C@@H](O)[C@H]1O | 0.3 | x | x | x | -8.3 | -1.0
COc1ccc(/C=N/NC(=O)CN(C)S(=O)(=O)c2ccc(NC(C)=O)cc2)cc1 | 0.4 | -9.6 | -1.0 | 5.2 | -6.1 | -0.1
CCCn1nnc(NC(=S)NC(=O)c2ccc(-c3ccc(Br)cc3)o2)n1 | 31.4 | 14.3 | -8.8 | 58.7* | 7.7 | -0.5
COC(=O)/C=C\C(C#N)(C#N)N=Cc1ccc(OC)cc1 | 65.0* | x | x | 15.3 | 8.4 | -2.2
Cc1ccc(Cl)c2c1=NC(=O)C=2c1[nH]c(=S)[nH]c1O | 16.6 | 41.0* | -7.7 | 45.0 | -5.5 | -0.1
C=CCC1NS(=O)(=O)OCC1C(C)C (stereo not drawn) | -7.8 | -14.8 | -2.2 | -3.9 | -4.7 | 5.6
N#CC(=C1CCCC1)c1nc(-c2ccccc2O)cs1 | 5.5 | -8.6 | -3.2 | 16.6 | 65.0* | -3.2
COc1ccc(CC(=O)N2N=C(c3ccncc3)CC2(O)C(F)(F)F)cc1 (stereo not drawn) | 1.3 | 5.4 | -5.0 | 4.2 | 1.0 | 28.6*
O=[N+]([O-])c1ccc(S(=O)(=O)c2cccc(C(F)(F)F)c2)nc1 | 46.6* | 17.6 | 7.3 | x | -18.5 | 0.7
C/C(=N/Nc1ccc(C(=O)c2c(C)cc3ccccn23)cc1[N+](=O)[O-])c1ccc(O)cc1 | 36.9* | x | x | 47.2 | 19.1 | 0.6

High-throughput results: PubChem BioAssay, Sanford-Burnham Center for Chemical Genomics
